Data from ChEMBL document CHEMBL1122020, “Synthesis and enzymic activity of various substituted pyrazolo[1,5-a]-1,3,5-triazines as adenosine cyclic 3',5'-phosphate phosphodiesterase inhibitors” (J Med Chem, 1982).

Key:
[1] = molecular target: T1, Phosphodiesterase 4 (Homo sapiens) (UniProt P27815+Q08499+Q07343+Q08493); assay: Inhibitory activity towards cAMP phosphodiesterase isolated from rabbit lung.; assay type: protein assay; parameters: unit not given here; details: Oryctolagus cuniculus; target entry is the homologue from another species
Outline: (§1)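 PDE prepared as previously described. Each 0.5 mL reaction held 25 µmol Tris-HCl (pH 7.5), 5 µmol MgCl2, 10-75 µg enzyme protein, 350 pmol [8-3H]cAMP (850 cpm/pmol), and at least seven inhibitor concentrations (0.5 µM to 5 mM). 5'-AMP formed was measured at three or more time points (3-12 min) to confirm linear rates. I50 was read graphically from % inhibition versus log inhibitor concentration.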

Bos taurus [2] = species on record: Bos taurus
Bos taurus [3] = species on record: Bos taurus; remark: listed apart in the source
[4] = molecular target: T1, Phosphodiesterase 4 (Homo sapiens); assay: Inhibitory activity towards cAMP phosphodiesterase isolated from bovine heart.; assay type: protein assay; parameters: unit not given here; details: Bos taurus; target entry is the homologue from another species; outline: as §1
Bos taurus [5] = species on record: Bos taurus; assay: (§2) Inhibition of bovine brain cAMP Phosphodiesterase; parameters: unit not given here; outline: as §1
[6] = molecular target: T1, Phosphodiesterase 4 (Homo sapiens); assay: Inhibitory activity towards cAMP Phosphodiesterase isolated from rabbit heart; assay type: protein assay; parameters: reference not given here; details: Oryctolagus cuniculus; target entry is the homologue from another species
[7] = Inhibition of bovine heart cAMP Phosphodiesterase; parameters: species or system Bos taurus
Outline: as §1, with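 “Enzymes” for “PDE”, “described (beef heart, 14 units/mg; rabbit lung, 70 units/mg). The” for “described. Each”, “pH 7.5,” for “(pH 7.5),”, “5'-AMP” for “5'-AMP formed”, “vs” for “versus”, “log” for “log inhibitor”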

[8] = Inhibition of rabbit lung cAMP Phosphodiesterase; parameters: species or system Oryctolagus cuniculus; details: read-out: I50
Outline: as §1, with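 “Enzymes” for “PDE”, “described (beef heart, 14 units/mg; rabbit lung, 70 units/mg). The” for “described. Each”, “pH 7.5,” for “(pH 7.5),”, “5'-AMP” for “5'-AMP formed”, “vs” for “versus”, “log” for “log inhibitor”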

[9] = molecular target: T1, Phosphodiesterase 4 (Homo sapiens); assay: as §2; details: Bos taurus; target entry is the homologue from another species; outline: as §1

Activity [1]	Activity [4]	Activity [6]	SMILES	further results
10			Cc1nc(-c2ccccc2)n2nc(-c3ccccc3)cc2n1	
			Nc1ncnc2c1ncn2[C@@H]1O[C@@H]2COP(=O)(O)O[C@H]2[C@H]1O	Km (Oryctolagus cuniculus): 0.56 µM; Km (Bos taurus [2]): 1.3 µM; Km (Bos taurus [3]): 0.63 µM
14	8		CCc1nc(CC)n2nc(-c3ccc(OC)cc3)cc2n1	
14	0.5		CCc1ncn2nc(-c3ccccc3)cc2n1	Activity (Bos taurus [5]): 97
26		6.2	CCN(CC)c1nc(SC)nc2c(Br)cnn12	
25	3		Cc1ncn2nc(-c3ccccc3)cc2n1	Activity (Bos taurus [5]): 49
20	7		CCc1nc(CC)n2nc(-c3ccccc3)cc2n1	Activity (Bos taurus [5]): 12
26	3.8		CCCNc1ncnc2cc(-c3ccccc3)nn12	
1.8	0.9		Cc1ncn2nc(-c3ccccc3)c(Br)c2n1	
25	3		Cc1nc(C)n2ncc(-c3ccccc3)c2n1	Activity (Bos taurus [5]): 40
15	16		CCc1nc(CC)n2nc(-c3ccccc3C)cc2n1	Activity (Bos taurus [5]): 42
8		3.2	CCSc1nc(SC)nc2ccnn12	
	5		CCc1nc(C)nc2c(-c3cccc(C)c3)cnn12	
1.9	0.5		Cc1nc(O)n2nc(-c3ccccc3)cc2n1	Activity (Bos taurus [5]): 4.7
185	40		CCN(CC)c1ncnc2c(Br)c(-c3ccccc3)nn12	
0.7	1.2		CCOC(=O)c1cnn2c(CC)nc(C)nc12	
13		2.6	CCSc1nc(SC)nc2c(Br)cnn12	
1		0.68	CSc1nc(S)n2ncc(Br)c2n1	
11	1.7		CCCCNc1nc(C)nc2cc(-c3ccccc3)nn12	
16	3		CCc1nc(C)nc2cc(-c3ccc(OC)cc3)nn12	
			Cn1c(=O)c2nc[nH]c2n(C)c1=O [THEOPHYLLINE]	Ki [7]: 77 µM; IC50 ([7]; read-out: I50): 90 µM; IC50 [8]: 210 µM
19		12.2	CCN(CC)c1nc(SC)nc2ccnn12	Activity [9]: 12
11		7.3	CSc1ncnc2cc(-c3ccccc3)nn12	
1	0.9		Cc1nc(C)n2nccc2n1	
5		1.5	CSc1nc(SC)n2ncc(Br)c2n1	
12	2.7		CCc1nc(C)n2nc(-c3ccccc3)cc2n1	

Activity [1]	Activity [4]	Activity [6]	SMILES	further results
40		8	CCNc1nc(SC)nc2c(Br)cnn12	Activity [9]: 17
40	3		Cc1nc(C)n2nc(-c3ccccc3)c(Br)c2n1	
1.5		4	CSc1nc(OC(C)C)n2ncc(Br)c2n1	
1.5	0.4		Cc1cccc(-c2cnn3cnc(C)nc23)c1	
8	2		CCCc1nc(C)nc2c(Br)c(-c3ccccc3)nn12	
27	10		CCc1nc(C)nc2c(-c3ccccc3)cnn12	Activity (Bos taurus [5]): 39
14	2		Cc1cccc(-c2cnn3c(C)nc(C)nc23)c1	
1.2	1.7		CCc1nc(C)nc2c(C#N)cnn12	
12		5.8	CCCNc1nc(SC)nc2ccnn12	
160		12.5	CCCCNc1nc(SC)nc2c(Br)cnn12	Activity [9]: 18
1.6		0	CSc1nc(C)n2nccc2n1	
14	7		CCc1nc(C)nc2c(Br)c(-c3ccccc3)nn12	
2.5	1		CCc1nc(C)nc2c(Br)cnn12	
143	57		CCN(CC)c1ncnc2cc(-c3ccccc3)nn12	Activity (Bos taurus [5]): 146
9	2		CCc1nc(CC)n2nc(-c3ccccc3)c(Br)c2n1	
29	11		c1ccc(-c2cc3ncnc(N4CCCCC4)n3n2)cc1	
9		3.2	COc1nc(SC)nc2c(Br)cnn12	
1.1	0.7		CCc1nc(C)nc2ccnn12	
0.6		0.5	COc1nc(SC)nc2ccnn12	
13.5	2.5		CCCCNc1ncnc2cc(-c3ccccc3)nn12	
10	11		CCCc1nc(C)nc2cc(-c3ccccc3)nn12	
1.8	0.8		CCc1nc(C)nc2c(Cl)cnn12	
21	4		CCc1nc(C)nc2cc(-c3ccccc3)nn12	
22	3.5		Cc1nc(C)n2nc(-c3ccccc3)cc2n1	Activity (Bos taurus [5]): 19
2.4	0.5		CCc1nc(C)n2nccc2n1	
2.7		0.7	CCCOc1nc(SC)nc2c(Br)cnn12	

SMILES	Activity [1]	Activity [4]	Activity [6]	further results
CCCNc1nc(SC)nc2c(Br)cnn12	67		6.9	
